# From ChEMBL document CHEMBL4627381, “Licochalcone A Selectively Resensitizes ABCG2-Overexpressing Multidrug-Resistant Cancer Cells to Chemotherapeutic Drugs” (J Nat Prod, 2020)
# Active and inactive are the calls of the source. The rule behind the calls is not given here.
# Key:
# [1] = target: T1, Broad substrate specificity ATP-binding cassette transporter ABCG2 (Homo sapiens, UniProt Q9UNQ0); experiment: Reversal of human ABCG2-mediated multidrug resistance in HEK293/R482 cells assessed as fold change in mitoxantrone IC50 at 1 uM after 72 hrs by CCK8 assay relative to mitoxantrone IC50; assay type: cell-based
# T1 sequence (Q9UNQ0 whole entry): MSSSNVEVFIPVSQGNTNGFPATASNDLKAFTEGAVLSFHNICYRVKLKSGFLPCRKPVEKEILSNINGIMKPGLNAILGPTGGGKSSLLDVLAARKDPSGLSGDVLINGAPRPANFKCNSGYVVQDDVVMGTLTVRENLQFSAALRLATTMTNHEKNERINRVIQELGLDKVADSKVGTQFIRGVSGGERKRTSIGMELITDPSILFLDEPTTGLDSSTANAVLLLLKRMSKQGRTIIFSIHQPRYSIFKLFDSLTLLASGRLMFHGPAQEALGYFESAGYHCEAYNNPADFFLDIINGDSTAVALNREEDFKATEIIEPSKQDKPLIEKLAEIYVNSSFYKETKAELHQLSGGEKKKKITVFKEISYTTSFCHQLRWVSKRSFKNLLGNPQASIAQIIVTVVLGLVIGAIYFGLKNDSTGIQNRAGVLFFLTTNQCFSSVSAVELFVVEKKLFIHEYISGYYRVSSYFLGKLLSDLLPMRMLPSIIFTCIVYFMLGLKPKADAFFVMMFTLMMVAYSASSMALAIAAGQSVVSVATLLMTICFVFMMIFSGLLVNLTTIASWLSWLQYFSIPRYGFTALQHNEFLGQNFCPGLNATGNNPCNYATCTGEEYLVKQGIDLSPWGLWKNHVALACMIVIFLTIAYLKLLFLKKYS
# Summary of the method: (§1)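 Cells were seeded at 5000/well for 24 h, then given colchicine, etoposide, mitoxantrone or topotecan ± non-toxic modulator (0.5–3.0 μM) for 72 h, with DMSO up to 0.5%. IC50 came from fitted curves (mean ± SD, three experiments). Fold-reversal = IC50 without modulator ÷ IC50 with modulator.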
# [2] = test system: S1-M1-80; experiment: Induction of apoptosis in human S1-M1-80 cells harboring ABCG2 (unknown origin) assessed as late apoptotic cells at 10 uM incubated for 48 hrs by annexin V/propidium iodide staining based flow cytometry (reference value: 2.9%); assay type: functional
# [3] = test system: S1; experiment: Induction of apoptosis in human S1 cells assessed as viable cells at 10 uM incubated for 48 hrs in presence of topotecan by annexin V/propidium iodide staining based flow cytometry (reference value: 94.1%); assay type: functional; conditions: S1, 48 h, read-out: Activity
# [4] = test system: S1-M1-80; experiment: Downregulation of ABCG2 expression in human S1-M1-80 cells at 0.5 to 3 uM incubated for 72 hrs by Western blot analysis; assay type: functional, cell-based
# Summary of the method: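 S1-M1–80 and H460-MX20 cells were treated with 0.5–3.0 μM or DMSO vehicle for 72 h, then run on SDS-PAGE and immunoblotted with BXP-21 (1:15000) for ABCG2. α-Tubulin (1:100000) served as loading control, with HRP goat anti-mouse secondary. Bands were quantified as mean ± SEM of three independent experiments.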
# [5] = test system: HEK293; experiment: Induction of pheophorbide A accumulation in HEK293 cells at 20 uM incubated for 1 hr by FACScan flow cytometry; assay type: cell-based; conditions: human, hek293, 1 h
# Summary of the method: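 Cells held drug-free 7 days. 3 × 10^5 cells were suspended in IMDM with 5% FCS and loaded with pheophorbide A (ex 395/em 670 nm) for 1 h, with or without LCA (20 μM for single-concentration accumulation) or Ko143 3 μM as reference. Read immediately by flow cytometry. Efflux inhibition was run over a concentration range; mean ± SD of three experiments.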
# [6] = test system: NCI-H460; experiment: Effect on topotecan-induced cytotoxicity against human H460 cells assessed as fold change in topotecan IC50 at 1 uM after 72 hrs by MTT assay relative to topotecan IC50; assay type: functional
# Summary of the method: (§2)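 Parental S1 colon and H460 lung cancer cells were exposed for 72 h to a mitoxantrone or topotecan concentration series, with or without modulator at 0.5–3.0 μM, and read by MTT. Fold-reversal is IC50 without modulator divided by IC50 with modulator, taken from dose-response curves of three independent experiments.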
# [7] = test system: NCI-H460; experiment: Effect on mitoxantrone-induced cytotoxicity against human H460 cells assessed as fold change in mitoxantrone IC50 at 1 uM after 72 hrs by MTT assay relative to mitoxantrone IC50; assay type: functional; summary of the method: as §2
# [8] = test system: S1; experiment: Effect on topotecan-induced cytotoxicity against human S1 cells assessed as fold change in topotecan IC50 at 0.5 uM after 72 hrs by MTT assay relative to topotecan IC50; assay type: functional; summary of the method: as §2
# [9] = target: T1, Broad substrate specificity ATP-binding cassette transporter ABCG2; experiment: Reversal of ABCG2 (unknown origin)-mediated multidrug resistance in human S1-M1-80 cells assessed as fold-change in mitoxantrone IC50 at 2 uM after 72 hrs by MTT assay relative to mitoxantrone IC50; assay type: cell-based; conditions: s1-m1-80, 72 h
# Summary of the method: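 MTT readout in S1-M1-80 colon cancer cells (mitoxantrone-selected, held in 80 μM mitoxantrone, then drug-free 7 days before assay). Cells were seeded at 5000/well for 24 h, then given increasing mitoxantrone or topotecan with DMSO or non-toxic modulator for 72 h at 37 °C. IC50 came from fitted dose-response curves (at least three independent experiments). Fold-reversal = IC50 without modulator ÷ IC50 with modulator.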
# [10] = target: T1, Broad substrate specificity ATP-binding cassette transporter ABCG2; experiment: Reversal of human ABCG2-mediated multidrug resistance in HEK293/R482 cells assessed as fold-change in topotecan IC50 at 1 uM after 72 hrs by CCK8 relative to topotecan IC50; assay type: cell-based; summary of the method: as §1
# [11] = test system: HEK293; experiment: Effect on topotecan-induced cytotoxicity against HEK293 cells assessed as fold change in topotecan IC50 at 2 uM after 72 hrs by CCK8 assay relative to topotecan IC50; assay type: cell-based; conditions: human, hek293, 72 h
# Summary of the method: (§3)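 Reversal assay in parental pcDNA-HEK293 and transfected HEK293 lines (ABCB1 for colchicine, ABCC1 for etoposide, ABCG2 for mitoxantrone/topotecan). Substrate drug series was given with or without nontoxic modulator (0.5, 1.0, 2.0 or 3.0 μM) for 72 h, with a CCK-8 read-out. Fold-reversal is substrate IC50 without modulator divided by IC50 with modulator. Three independent experiments.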
# [12] = test system: HEK293; experiment: Effect on mitoxantrone-induced cytotoxicity against HEK293 cells assessed as fold change in mitoxantrone IC50 at 0.5 uM after 72 hrs by CCK8 assay relative to mitoxantrone IC50; assay type: cell-based; conditions: human, hek293, 72 h; summary of the method: as §3
# [13] = target: ATP-dependent translocase ABCB1 (Homo sapiens, UniProt P08183); experiment: Reversal of human ABCB1-mediated multidrug resistance in HEK293/MDR19 cells assessed as fold change in colchicine IC50 at 0.5 uM after 72 hrs by CCK8 relative to colchicine IC50; assay type: cell-based; summary of the method: as §1
# Sequence of ATP-dependent translocase ABCB1 (P08183 whole entry): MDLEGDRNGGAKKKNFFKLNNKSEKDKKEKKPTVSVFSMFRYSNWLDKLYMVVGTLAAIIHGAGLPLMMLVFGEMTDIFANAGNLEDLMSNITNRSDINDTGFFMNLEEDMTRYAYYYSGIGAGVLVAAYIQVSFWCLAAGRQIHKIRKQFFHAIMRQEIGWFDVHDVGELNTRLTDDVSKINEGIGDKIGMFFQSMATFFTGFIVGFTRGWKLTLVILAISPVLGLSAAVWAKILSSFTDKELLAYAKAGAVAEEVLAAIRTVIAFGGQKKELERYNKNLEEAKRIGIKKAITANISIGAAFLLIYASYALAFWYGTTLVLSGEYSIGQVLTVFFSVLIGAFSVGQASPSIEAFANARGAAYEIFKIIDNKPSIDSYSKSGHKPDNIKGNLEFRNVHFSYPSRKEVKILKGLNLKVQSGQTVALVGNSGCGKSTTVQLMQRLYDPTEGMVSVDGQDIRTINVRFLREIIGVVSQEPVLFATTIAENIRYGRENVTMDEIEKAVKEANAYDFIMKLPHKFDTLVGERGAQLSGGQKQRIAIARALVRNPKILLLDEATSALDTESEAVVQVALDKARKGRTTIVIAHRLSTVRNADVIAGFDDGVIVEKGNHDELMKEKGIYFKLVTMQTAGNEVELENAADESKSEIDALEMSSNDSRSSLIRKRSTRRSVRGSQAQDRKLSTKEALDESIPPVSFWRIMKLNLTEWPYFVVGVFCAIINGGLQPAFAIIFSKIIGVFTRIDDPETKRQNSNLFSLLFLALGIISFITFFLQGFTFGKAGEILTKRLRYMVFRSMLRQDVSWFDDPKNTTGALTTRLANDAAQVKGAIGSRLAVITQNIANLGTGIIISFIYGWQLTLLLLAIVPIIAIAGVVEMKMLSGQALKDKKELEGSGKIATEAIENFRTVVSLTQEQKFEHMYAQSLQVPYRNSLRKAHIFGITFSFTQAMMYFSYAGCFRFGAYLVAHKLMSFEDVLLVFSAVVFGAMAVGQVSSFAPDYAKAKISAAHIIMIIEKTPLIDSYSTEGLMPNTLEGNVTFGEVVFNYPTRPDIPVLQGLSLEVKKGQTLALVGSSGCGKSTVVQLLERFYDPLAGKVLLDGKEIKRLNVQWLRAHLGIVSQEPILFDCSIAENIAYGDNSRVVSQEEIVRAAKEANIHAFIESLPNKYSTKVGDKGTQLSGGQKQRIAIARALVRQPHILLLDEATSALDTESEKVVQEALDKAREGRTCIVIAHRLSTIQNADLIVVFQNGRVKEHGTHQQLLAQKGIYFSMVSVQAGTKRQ
# [14] = test system: HEK293; experiment: Effect on Colchicine-induced cytotoxicity against HEK293 cells assessed as fold change in colchicine IC50 at 3 uM after 72 hrs by CCK8 assay relative to colchicine IC50; assay type: cell-based; conditions: human, hek293, 72 h; summary of the method: as §3
structure (smiles),measurement,setting,value
C=CC(C)(C)c1cc(/C=C/C(=O)c2ccc(O)cc2)c(OC)cc1O [LICOAGROCHACONE A],fold change (FC),[1],7.1
same,Activity,[2],2.9%
same,viability at 10 µM,[3],44.1%
same,Activity,[4],inactive
same,Activity,[5],Non-Toxic
same,fold change (FC),[6],1.7
same,fold change (FC),[7],1.1
same,fold change (FC),[8],0.9
same,fold change (FC),[9],28
same,fold change (FC),[10],3.9
same,fold change (FC),[11],1
same,fold change (FC),[12],0.9
same,fold change (FC),[13],1
same,fold change (FC),[14],0.9
